Measured values from ChEMBL document CHEMBL3526060, “Impact of hydrolysis-mediated clearance on the pharmacokinetics of novel anaplastic lymphoma kinase inhibitors” (Drug Metab Dispos, 2013).

Columns and labels:
[1] = Drug metabolism in CD-1 mouse NADPH-fortified liver microsomes assessed as hydrolysis metabolite formation rate by LC-MS/MS analysis; assay type: ADME
Procedure, shortened: (§1)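 Mouse liver microsomes 0.25 mg/mL in 0.1 M phosphate pH 7.4, with or without 1 mM NADPH, substrate 0.0023–5 µM; sampling to 40 min into acetonitrile/IS, LC-MS/MS depletion. Hydrolysis Vmax/Km solved from no-NADPH incubations, then NADPH-dependent constants; metabolite formation rate simulated from fitted constants; duplicates.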

[2] = Plasma clearance in CD-1 mouse at 2 mg/kg, iv administered as single bolus dose by LC-MS/MS analysis; assay type: ADME, organism-based; design: dose 2 mg/kg, route intravenous
Procedure, shortened: (§2)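 Single 2 mg/kg IV bolus via lateral tail vein to male CD-1 mice. Mice euthanized at 0.083–24 h, 3 per time point (27 animals); cardiac-puncture blood into heparin on ice, plasma spun at 4 °C and immediately extracted with acetonitrile/0.1% formic acid plus IS, LC-MS/MS. Noncompartmental CL = Dose/AUC0–inf, t1/2 = 0.693/k, Vss from AUMC/AUC, MRT = Vss/CL.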

[3] = AUC (0 to infinity) in CD-1 mouse at 2 mg/kg, iv administered as single bolus dose by LC-MS/MS analysis; assay type: ADME, organism-based; design: time infinity, dose 2 mg/kg, route intravenous; conditions: plasma; procedure, shortened: as §2
[4] = Volume of distribution at steady state in CD-1 mouse at 2 mg/kg, iv administered as single bolus dose by LC-MS/MS analysis; assay type: ADME, organism-based; design: dose 2 mg/kg, route intravenous; conditions: in vivo, read-out: Vdss; procedure, shortened: as §2
[5] = Half life in CD-1 mouse at 2 mg/kg, iv administered as single bolus dose by LC-MS/MS analysis; assay type: ADME, organism-based; design: dose 2 mg/kg, route intravenous; conditions: in vivo; procedure, shortened: as §2
[6] = Ratio of drug level in blood to plasma in CD-1 mouse at 1 uM treated 20 mins after amide hydrolysis inhibitor DFP challenge measured after 1 hr by LC-MS/MS analysis; assay type: ADME; conditions: whole blood
Procedure, shortened: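 Fresh whole blood pre-incubated 20 min with 100 µM DFP, warmed to 37 °C, spiked to 1 µM, incubated 1 h, then plasma separated; reference plasma spiked at 1 µM. Extracted with 6 volumes acetonitrile/IS, LC-MS/MS; ratio = reference plasma peak area / treated plasma peak area.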

Plasma [7] = experiment: Drug metabolism in CD-1 mouse plasma assessed as hydrolysis metabolite formation rate by LC-MS/MS analysis; assay type: ADME, cell-free
Procedure, shortened: (§3)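 Mouse plasma depletion kinetics at 37 °C, substrate range 0.0023–5 µM, up to 3 h; samples quenched into acetonitrile/tolbutamide, LC-MS/MS. CLint per concentration from t1/2; apparent Vmax and Km fitted by nonlinear regression to Michaelis-Menten, formation rate simulated from fit; mean of two replicates.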

[8] = Drug metabolism in CD-1 mouse liver microsomes assessed as hydrolysis metabolite formation rate by LC-MS/MS analysis; assay type: ADME; procedure, shortened: as §1
[9] = Mean residence time in CD-1 mouse at 2 mg/kg, iv administered as single bolus dose by LC-MS/MS analysis; assay type: ADME, organism-based; design: dose 2 mg/kg, route intravenous; conditions: in vivo; procedure, shortened: as §2
[10] = Fraction unbound in CD-1 mouse plasma after 7 hrs by equilibrium dialysis method; assay type: ADME, cell-free
Procedure, shortened: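 Mouse plasma pre-treated 20 min with 100 µM DFP to block hydrolysis, spiked at 0.1, 0.5 or 2 µM, equilibrium dialysis against PBS for 7 h at 37 °C, 5% CO2, triplicate; matrix-matched samples extracted with acetonitrile/IS, LC-MS/MS; fu = buffer/plasma concentration.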

[11] = In vitro half life in CD-1 mouse plasma at 0.83 uM by LC-MS/MS analysis; assay type: ADME, cell-free
Procedure, shortened: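 Screening stability: compound at 0.83 µM in mouse plasma at 37 °C, up to 3 h; timed aliquots quenched into acetonitrile with tolbutamide IS, centrifuged, LC-MS/MS; half-life from depletion, CLint = (0.693/t1/2)/plasma concentration.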

[12] = Fraction unbound in CD-1 mouse liver microsomes after 7 hrs by equilibrium dialysis method; assay type: ADME
Procedure, shortened: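 Equilibrium dialysis of 0.25 mg/mL mouse liver microsomes in phosphate buffer against PBS, 7 h at 37 °C, 5% CO2, test compound 0.1, 0.5 or 2 µM, triplicate; LC-MS/MS; fraction unbound = buffer/microsome concentration.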

Plasma [13] = experiment: Drug metabolism in CD-1 mouse plasma assessed as maximum intrinsic clearance for hydrolysis metabolite formation by LC-MS/MS analysis; assay type: ADME, cell-free; procedure, shortened: as §3

Vmax(app) [1]: 279 pmol/min/mg
Km ([1]; read-out: Km(app)): 1.9 µM
clearance [2]: 35.7 mL/min/kg
AUC(0-inf) [3]: 1.53 µM·h
Vd [4]: 5.47 L/kg
half-life [5]: 2.08 h
blood plasma ratio at 1 h, 1 µM [6]: 0.9
Vmax(app) (Plasma [7]): 0.305 pmol/min/mL
Km (Plasma [7]; read-out: Km(app)): 0.146 µM
Vmax(app) [8]: 2.49 pmol/min/mg
Km ([8]; read-out: Km(app)): 0.053 µM
MRT [9]: 2.56 h
fraction unbound at 7 h [10]: 0.011
half-life at 0.83 µM [11]: 8.2 h
fraction unbound at 7 h [12]: 0.22
CL (Plasma [13]): 2.09 uL/min.ml
Structure (SMILES): CC(C)NC(=O)[C@H]1CC[C@@H](n2/c(=N/C(=O)c3cc(F)cc(Cl)c3)[nH]c3ccc(CN4CCC(C(C)(C)O)CC4)cc32)CC1
